In ChEMBL document CHEMBL1828569, “Cyclopentane-1,3-dione: a novel isostere for the carboxylic acid functional group. Application to the design of potent thromboxane (A2) receptor antagonists” (J Med Chem, 2011):

Assays:
Thromboxane A2 receptor [1] = biological target: T1, Thromboxane A2 receptor (Homo sapiens, UniProt P21731)
T1 sequence (P21731 whole entry): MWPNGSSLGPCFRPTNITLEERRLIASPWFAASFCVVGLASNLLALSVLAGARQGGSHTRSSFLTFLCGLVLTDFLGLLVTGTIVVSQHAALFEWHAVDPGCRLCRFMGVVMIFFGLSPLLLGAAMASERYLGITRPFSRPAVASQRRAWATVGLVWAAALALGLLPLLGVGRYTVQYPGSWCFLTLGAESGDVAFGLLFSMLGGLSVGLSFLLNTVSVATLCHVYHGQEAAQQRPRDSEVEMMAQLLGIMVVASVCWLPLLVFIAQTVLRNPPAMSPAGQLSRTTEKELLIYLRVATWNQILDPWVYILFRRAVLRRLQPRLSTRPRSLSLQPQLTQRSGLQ

Thromboxane A2 receptor [2] = biological target: T2, Thromboxane A2 receptor (Mus musculus, UniProt P30987); experiment: Displacement of [3H]SQ-29548 from mouse prostanoid TP receptor expressed in QBI-HEK 293A cells after 2 hrs by scintillation proximity assay; type: cell-based, HEK293
T2 sequence (P30987 whole entry): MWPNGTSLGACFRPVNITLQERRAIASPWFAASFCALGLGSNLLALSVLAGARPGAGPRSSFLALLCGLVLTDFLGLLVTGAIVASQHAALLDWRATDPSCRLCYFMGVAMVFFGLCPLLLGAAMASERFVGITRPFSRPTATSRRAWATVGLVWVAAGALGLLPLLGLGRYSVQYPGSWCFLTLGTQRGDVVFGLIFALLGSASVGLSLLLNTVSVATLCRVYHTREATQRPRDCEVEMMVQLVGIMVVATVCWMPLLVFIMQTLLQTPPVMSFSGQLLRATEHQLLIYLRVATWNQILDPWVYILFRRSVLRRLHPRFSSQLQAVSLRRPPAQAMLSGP
Summary of the method: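 Membranes from QBI-HEK 293A cells stably expressing mouse TP receptor. Cells were harvested in PBS/1 mM EDTA, homogenized in 20 mM Hepes/1 mM EGTA/0.5 mM DTT with protease inhibitors, spun at 1000g and then 21 000 rpm, and the pellet resuspended in Hepes/EGTA/100 mM NaCl. Antagonist at 10 concentrations, 62.5 μg membrane, 100 μg PVT-WGA SPA beads and 20 nM [3H]SQ29,548 in 50 mM Tris, 4 mM CaCl2, 0.1% ascorbate, pH 7.5, 2 h at 25 °C.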

Thromboxane A2 receptor [3] = biological target: T1, Thromboxane A2 receptor; experiment: Displacement of [3H]SQ-29548 from human prostanoid TP receptor expressed in QBI-HEK 293A cells after 2 hrs by scintillation proximity assay; type: cell-based, HEK293
Thromboxane A2 receptor [4] = biological target: T2, Thromboxane A2 receptor; experiment: Antagonist activity at mouse prostanoid TP receptor expressed in QBI-HEK 293A cells assessed as inhibition of […]-induced increase in inositol monophosphate after 1 hr by time-resolved fluorescence assay; type: functional, cell-based, HEK293
Summary of the method: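 QBI-HEK 293A cells stably transfected with human or mouse TP receptor cDNA, seeded at 10 000 cells/well and grown 16 h at 37 °C. Cells were preincubated 15 min at 37 °C with antagonist at varying concentrations in Hepes-buffered saline containing 50 mM LiCl, pH 7.4. I-BOP was then added at 1.6 nM for 1 h. IP1 was measured by HTRF (Tb anti-IP1 cryptate/D2-IP1, 1 h at 25 °C) as the 665/620 nm ratio.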

[5] = Dissociation constant, pKa of the compound by pH metric method; type: physicochemical
[6] = Octanol-phosphate buffer partition coefficient, log P of the compound by pH metric method; type: physicochemical
[7] = Solubility of the compound in acetonitrile at 10 uM after 2 hrs by spectrophotometry; type: physicochemical
[8] = Lipophilicity, log D of the compound at pH 7.4 by pH metric method; type: physicochemical; conditions: buffer

Row | Compound | IC50 (Thromboxane A2 receptor [1]) | Kd (Thromboxane A2 receptor [2]) | Kd (Thromboxane A2 receptor [3]) | pKa [5] | logP [6] | solubility [7] | logD [8] | also measured
1 | CC1=C(O)CC(Cc2ccc(Br)cc2)C1=O (centres undefined) | – | – | – | 4.24 | 3.28 | soluble | 0.11 | –
2 | O=C(O)CCc1ccc(Br)cc1 | – | – | – | 4.33 | 3 | soluble | 0.01 | –
3 | O=S(=O)(NCCc1cccc(CCc2nnn[nH]2)c1)c1ccc(Cl)cc1 | 64 nM | 19 nM | 331 nM | – | – | – | – | IC50 (Thromboxane A2 receptor [4]): 8 nM
4 | O=c1c(O)c(NCc2cccc(CCNS(=O)(=O)c3ccc(Cl)cc3)c2)c1=O | 377 nM | 17 nM | 359 nM | – | – | – | – | IC50 (Thromboxane A2 receptor [4]): 91 nM
5 | O=C1CCC(O)=C1Cc1cccc(CCNS(=O)(=O)c2ccc(Cl)cc2)c1 | > 10000 nM | 1200 nM | 11400 nM | – | – | – | – | –
6 | O=C1CCC(O)=C1CCc1cccc(CCNS(=O)(=O)c2ccc(Cl)cc2)c1 | > 10000 nM | – | – | – | – | – | – | –
7 | O=C1C=C(O)C(Cc2cccc(CCNS(=O)(=O)c3ccc(Cl)cc3)c2)C1 (centres undefined) | – | 11 nM | 203 nM | – | – | – | – | –
8 | CC1=C(O)C(Cc2cccc(CCNS(=O)(=O)c3ccc(Cl)cc3)c2)CC1=O (centres undefined) | – | 26 nM | 328 nM | – | – | – | – | –
9 | O=C(O)CCc1cccc(CCNS(=O)(=O)c2ccc(Cl)cc2)c1 | – | 26 nM | – | – | – | – | – | –

Continued, in another order:

Row | IC50 (Thromboxane A2 receptor [1]) | Kd (Thromboxane A2 receptor [2]) | Kd (Thromboxane A2 receptor [3]) | pKa [5] | logP [6] | solubility [7] | logD [8] | Compound | also measured
10 | 15100 nM | 10000 nM | > 10000 nM | – | – | – | – | O=S(=O)(NCCc1cccc(CCCO)c1)c1ccc(Cl)cc1 | IC50 (Thromboxane A2 receptor [4]): 1630 nM
11 | – | – | – | 4.2 | – | – | – | O=C1C=C(O)CC1 | –
12 | – | – | – | 4.47 | – | – | – | CC1=C(O)CCC1=O | –
13 | – | – | – | 3.96 | 3.02 | soluble | -0.42 | O=C1C=C(O)CC1Cc1ccc(Br)cc1 (centres undefined) | –
14 | – | – | – | 4.2 | 3.01 | soluble | -0.19 | O=C1CCC(O)=C1Cc1ccc(Br)cc1 | –
15 | – | – | – | 4.62 | 2.21 | soluble | -0.42 | Brc1ccc(Cc2nn[nH]n2)cc1 | –
16 | > 10000 nM | – | – | – | – | – | – | CC1=C(OCC(C)C)CC(Cc2cccc(CCNS(=O)(=O)c3ccc(Cl)cc3)c2)C1=O (centres undefined) | –
